IMP-1 inhibitor: inhibitors of Pseudomonas aeruginosa IMP-1 metallo-beta-lactamase; purified IMP-1, nitrocefin hydrolysis, epi-absorbance fluorescence; inhibition, % at 5.6 µM; 290,000 compounds, 0.45% hits; AID 1556;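 active = inhibition above the mean plus 3 SD of all compounds in the same screening run, cut at about 4.5% in these data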;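 note: 0% = IMP-1 with DMSO and 100% = DMSO wells lacking enzyme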
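Material – recombinant IMP-1 enzyme, purified · Amount – IMP-1 0.2 nM before substrate addition · Medium – HEPES buffer pH 7.1 with ZnSO4 and Brij 35 · Timing – 25 °C, 15 min preincubation, 25 min reaction · Measured by – plate fluorescence quenching by hydrolysis product, ex 480/em 530 nm · Read-out – percent enzyme inhibition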
PABP polyA inh: blocks human PABP binding to poly(A) RNA; fluorescence polarization; calls only at 35 µM; 290,000 compounds, 1% hits;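 note: calls also rest on retests at 20 µM and on dose response follow-up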
Target sequence (P11940 whole entry, looked up): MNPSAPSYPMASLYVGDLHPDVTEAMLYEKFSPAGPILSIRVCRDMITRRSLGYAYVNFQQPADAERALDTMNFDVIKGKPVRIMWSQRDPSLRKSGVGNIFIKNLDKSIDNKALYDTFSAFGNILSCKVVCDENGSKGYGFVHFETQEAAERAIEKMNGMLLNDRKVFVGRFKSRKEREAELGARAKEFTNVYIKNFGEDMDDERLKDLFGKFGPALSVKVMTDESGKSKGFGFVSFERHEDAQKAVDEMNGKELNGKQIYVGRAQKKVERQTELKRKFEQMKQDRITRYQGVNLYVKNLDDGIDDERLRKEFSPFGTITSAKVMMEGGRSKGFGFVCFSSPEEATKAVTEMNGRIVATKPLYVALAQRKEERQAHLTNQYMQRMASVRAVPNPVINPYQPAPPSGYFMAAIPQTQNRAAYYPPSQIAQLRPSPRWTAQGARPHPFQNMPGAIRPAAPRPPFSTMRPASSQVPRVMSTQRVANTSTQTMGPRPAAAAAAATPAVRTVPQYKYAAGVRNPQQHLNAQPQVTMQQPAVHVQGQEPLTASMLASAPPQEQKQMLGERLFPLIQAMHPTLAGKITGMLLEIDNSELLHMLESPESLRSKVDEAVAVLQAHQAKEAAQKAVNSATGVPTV
VIM-2 inh: blocks Pseudomonas aeruginosa VIM-2 metallo-beta-lactamase. purified VIM-2, nitrocefin hydrolysis, epi-absorbance fluorescence. 290,000 compounds, 0.89% hits. inhibition, % at 5.6 µM;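 active = inhibition above the mean of all tested compounds plus 3 SD, cutoff set per screening run, cut at about 7.5% in these data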;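 note: red hydrolysis product quenches plate fluorescence so inhibitors raise well fluorescence; 0% = enzyme with DMSO and 100% = DMSO without enzyme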
eIF4H FP inh: inhibitors of RNA binding by human eIF4H | Q15056 | eIF4H fluorescence polarization binding assay | inhibition, % at 35 µM | 290,000 compounds, 0.94% hits | AID 2012;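 note: calls also rest on retests at 20 µM and on dose response follow-up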
MLLE-PAM2 inh: blocks PAM2 peptide binding to the PABP1 MLLE domain; inhibition, % at 20 µM; GST-MLLE / FITC-PAM2 fluorescence polarization; P11940; 360,000 compounds, 0.36% hits; in the data active = inhibition above about 35%, passing the limit was not always enough;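 note: plate controls were DMSO wells with GST-MLLE for no effect and wells lacking GST-MLLE protein for full effect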
VIM-2 inh confirm: VIM-2 inhibition, confirmation assay | 200 compounds, 73% hits | inhibition, % at 5.6 µM | purified VIM-2 enzyme, nitrocefin absorbance | shares compounds with IMP-1 inhibitor; in the data active = inhibition above about 8%;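 note: 0% = enzyme with vehicle and 100% = no enzyme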
TEM-1 inh 2: blocks E. coli TEM-1 beta-lactamase, VIM-2 IMP-1 counter-screen. shares compounds with IMP-1 inhibitor. nitrocefin absorbance inhibition. inhibition, % at 5.6 µM. 200 compounds, 50% hits; in the data active = inhibition above about 0.66%
IMP-1 confirm: confirmation of P. aeruginosa IMP-1 metallo-beta-lactamase inhibitors; purified IMP-1 enzyme, absorbance substrate hydrolysis; shares compounds with IMP-1 inhibitor; inhibition, % at 5.6 µM; 200 compounds, 60% hits; AID 2189; in the data active = inhibition above about 4.9%;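 note: 0% = enzyme with vehicle and 100% = vehicle without enzyme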
* marks the source's active call; other numbers are inactive results. In the library only some 2.2% were active in any assay of this set; here they are far more common. Unless noted, the rule behind the calls is not given here.

Results for Cc1ccc(Cn2c(C(C)Nc3nc(-c4ccc(C)cc4)cs3)nc3cc(Cl)c(Cl)cc32)cc1 (stereo not drawn) ?
IMP-1 inhibitor: 29*; PABP polyA inh: inactive; VIM-2 inh: 12*; eIF4H FP inh: 85*; MLLE-PAM2 inh: 2; VIM-2 inh confirm: 11*; TEM-1 inh 2: -6; IMP-1 confirm: 25*

Results for CC(=O)Nc1ccc(S(=O)(=O)N(C)CC(=O)OCC(=O)c2cc(C)n(-c3ccc4c(c3)OCO4)c2C)cc1 ?
IMP-1 inhibitor: -2; PABP polyA inh: inactive; VIM-2 inh: -1; eIF4H FP inh: 13; MLLE-PAM2 inh: 15

Results for N#CC1=C(N)Oc2c(O)cc3ccccc3c2C1c1ccsc1 (stereo not drawn) ?
IMP-1 inhibitor: 4.6*; PABP polyA inh: inactive; VIM-2 inh: 8.1*; eIF4H FP inh: 17; MLLE-PAM2 inh: 1; VIM-2 inh confirm: 0; TEM-1 inh 2: -5; IMP-1 confirm: -3

What do the screens show for `NS(=O)(=O)c1ccc(NC(=O)c2cccc(N3C(=O)c4ccccc4C3=O)c2)cc1`?
IMP-1 inhibitor: 25*; PABP polyA inh: inactive; VIM-2 inh: 9.6*; eIF4H FP inh: -21; MLLE-PAM2 inh: -28; VIM-2 inh confirm: 3; TEM-1 inh 2: -2; IMP-1 confirm: 17*

What do the screens show for `CN1CCS/C1=C/C=C1\SC(=S)N(CC(=O)O)C1=O`?
IMP-1 inhibitor: 6.8*; PABP polyA inh: inconclusive; VIM-2 inh: 9.6*; eIF4H FP inh: inconclusive; MLLE-PAM2 inh: 26; VIM-2 inh confirm: 8; TEM-1 inh 2: -7; IMP-1 confirm: 2

Results for Cc1cc(/C=N/NC(N)=S)c(O)c(/C=N/NC(N)=S)c1 ?
IMP-1 inhibitor: 27*; PABP polyA inh: inconclusive; VIM-2 inh: 26*; eIF4H FP inh: inconclusive; MLLE-PAM2 inh: 112; VIM-2 inh confirm: 26*; TEM-1 inh 2: -2; IMP-1 confirm: 25*

What do the screens show for `N#CC(C#N)=C1C=C2C=C(N3CCCCC3)CCC2CC1` (stereo not drawn)?
IMP-1 inhibitor: 58*; PABP polyA inh: inactive; VIM-2 inh: 48*; eIF4H FP inh: inconclusive; VIM-2 inh confirm: 62*; TEM-1 inh 2: 87*; IMP-1 confirm: 58*

Results for CCN(CC)c1ccc2cc(C=O)c(=O)oc2c1 ?
IMP-1 inhibitor: 15*; PABP polyA inh: inconclusive; VIM-2 inh: 15*; eIF4H FP inh: inconclusive; MLLE-PAM2 inh: inactive; VIM-2 inh confirm: 16*; TEM-1 inh 2: 15*; IMP-1 confirm: 12*

Results for O=C(c1cccc(S(=O)(=O)NCc2ccccc2)c1)N1CCN(c2ccccc2)CC1 ?
MLLE-PAM2 inh: 1

How did Cc1ccccc1N=Nc1ccc(O)c2ncccc12 do in these assays?
IMP-1 inhibitor: -2; PABP polyA inh: inactive; VIM-2 inh: -4; eIF4H FP inh: 26; MLLE-PAM2 inh: -3

What do the screens show for `CCN(CC(=O)Nc1ccc(OC)cc1)C(=O)C1CC(=O)N(Cc2ccccc2)C1` (stereo not drawn)?
MLLE-PAM2 inh: 2

What do the screens show for `CCN(CC)CCNC(=O)c1cc2c(-c3ccc(Cl)cc3)nn(C)c2s1`?
IMP-1 inhibitor: -2; PABP polyA inh: inactive; VIM-2 inh: 2; eIF4H FP inh: 2; MLLE-PAM2 inh: -6

Results for CCCc1cc(C(N)=S)ccn1 ?
IMP-1 inhibitor: 4.8*; PABP polyA inh: inactive; VIM-2 inh: 8; eIF4H FP inh: 6; MLLE-PAM2 inh: 21; VIM-2 inh confirm: 3; TEM-1 inh 2: -1; IMP-1 confirm: 0

How did CCN1/C(=C/C=C/c2oc3ccc4ccccc4c3[n+]2CC)Oc2ccc3ccccc3c21 do in these assays?
IMP-1 inhibitor: 33*; PABP polyA inh: inconclusive; VIM-2 inh: 13*; eIF4H FP inh: inconclusive; VIM-2 inh confirm: 9.9*; TEM-1 inh 2: 18*; IMP-1 confirm: 14*

Results for CC(OC(=O)CNC(=O)c1ccc(Cl)c(Cl)c1)C(=O)N1CCOCC1 (stereo not drawn) ?
MLLE-PAM2 inh: -4

Results for O=C(O)/C=C/c1cccnc1 ?
IMP-1 inhibitor: -3; PABP polyA inh: inactive; VIM-2 inh: -3; eIF4H FP inh: 4; MLLE-PAM2 inh: 14

How did O=C1CC(c2ccc(Cl)cc2)CC(O)=C1C=NCc1ccc(Cl)c(Cl)c1 (stereo not drawn) do in these assays?
IMP-1 inhibitor: -2; PABP polyA inh: inactive; VIM-2 inh: -3; eIF4H FP inh: 4; MLLE-PAM2 inh: 3

What do the screens show for `CC1(c2ccc(OC(F)F)cc2)NC(=O)N(CC(=O)NCCC2=CCCCC2)C1=O` (stereo not drawn)?
MLLE-PAM2 inh: -2

Results for O=C(CN1C(=O)c2ccccc2C1=O)NC1CCS(=O)(=O)C1 (stereo not drawn) ?
MLLE-PAM2 inh: -10

What do the screens show for `O=C(O)CN1C(=O)S/C(=C\c2ccc3c(c2)OCO3)C1=O`?
MLLE-PAM2 inh: 9

What do the screens show for `O=c1ccc2c(-c3ccccc3)c3ccc(O)cc3oc-2c1`?
IMP-1 inhibitor: 84*; PABP polyA inh: inconclusive; VIM-2 inh: 81*; eIF4H FP inh: inconclusive; MLLE-PAM2 inh: inactive; VIM-2 inh confirm: 101*; TEM-1 inh 2: 152*; IMP-1 confirm: 96*

Results for O=C(O)c1cccc(N/N=C/c2ccc(OC(F)(F)F)cc2)c1 ?
IMP-1 inhibitor: -1; PABP polyA inh: inactive; VIM-2 inh: -1; eIF4H FP inh: -2; MLLE-PAM2 inh: 16

Results for CC(C)OC(=O)c1c(NC(=O)C2CC=CCC2C(=O)O)sc2c1CCCCC2 (stereo not drawn) ?
IMP-1 inhibitor: 2; PABP polyA inh: inactive; VIM-2 inh: -1; eIF4H FP inh: 25; MLLE-PAM2 inh: 19

What do the screens show for `CCN(CC)C1=CC2=CC(=C(C#N)C#N)CCC2CC1` (stereo not drawn)?
IMP-1 inhibitor: 47*; PABP polyA inh: inactive; VIM-2 inh: 36*; eIF4H FP inh: inconclusive; MLLE-PAM2 inh: inactive; VIM-2 inh confirm: 60*; TEM-1 inh 2: 79*; IMP-1 confirm: 58*

What do the screens show for `CSc1nc2ccc(NC(=O)CS(=O)(=O)c3ccccc3)cc2s1`?
MLLE-PAM2 inh: -4

Results for CCCCN(C)C1=CC2=CC(=C(C#N)C#N)CCC2CC1 (stereo not drawn) ?
IMP-1 inhibitor: 43*; PABP polyA inh: inactive; VIM-2 inh: 30*; eIF4H FP inh: inconclusive; MLLE-PAM2 inh: inactive; VIM-2 inh confirm: 53*; TEM-1 inh 2: 79*; IMP-1 confirm: 50*

Results for CC(C)NC(=O)Cn1cc(C(=O)C2CC2)c2ccccc21 ?
IMP-1 inhibitor: -3; PABP polyA inh: inactive; VIM-2 inh: -2; eIF4H FP inh: 6; MLLE-PAM2 inh: -2
